In the library only some 1.4% were active in any assay of this set; here they are far more common.
Arr AP2 block = blocks beta-arrestin peptide binding to AP2 adaptin. FITC-arrestin peptide / GST-AP2 beads, flow cytometry; AP2 beta2 appendage carries R879A mutation. inhibition, % at 10 µM. 340,000 tested, 0.31% active;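 active = inhibition above a set limit, near 3 SD of compounds lacking own fluorescence, cut at about 54% in these data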;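 note: plate controls were DMSO wells for no effect and 5 µM unlabelled arrestin peptide for full effect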
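test system = AP2 appendage R879A on GSH beads | buffer or medium = PBS plus Tween 20 (0.05%) and BSA (0.1%) | incubation = 12 min plus 1 h, RT | detection = bead flow cytometry, FITC channel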
CAL PDZ FP-1 = inhibitors of human CAL PDZ peptide binding | Q9HD26 | purified CAL PDZ, TMR-peptide fluorescence polarization, 1 h | inhibition, % at 20 µM | 330,000 tested, 0.02% active | AID 504414;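 active = highest replicate inhibition of at least 40%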;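 note: plate controls were DMSO neutral control wells for no effect and unlabeled competitor peptide control wells for full effect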
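Material: tagged CAL PDZ protein CerCALP, purified; buffer or medium: sodium phosphate/NaCl buffer pH 7.4 with TCEP, IgG, Thesit; also added: fluorescent TMR peptide probe; schedule: 1 h incubation at room temperature before polarization reading; technique: fluorescence polarization from S- and P-plane intensities, G-factor corrected; control set: unlabelled peptide and DMSO controls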
CAL PDZ FP-2 = blocks peptide binding to the human CAL PDZ domain. Q9HD26. inhibition, % at 24.9 µM. purified CAL PDZ, TMR-peptide fluorescence polarization, 1 h. 300,000 tested, 0.92% active;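 active = mean inhibition of at least 30% with at least half of replicates also reaching 30%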;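 note: 0% = DMSO neutral control and 100% = excess unlabeled competitor peptide PRC23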
DDE Tn6 FP inh = inhibitors of Tn6 peptide binding to human fibrin DD(E) | P02675 | 370,000 tested, 0.21% active | inhibition, % at 8.3 µM | Fibrin DD(E) TRITC-Tn6 fluorescence polarization displacement;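 active = inhibition above a per-campaign cutoff: mean of compounds within control limits plus 3 SD, cut at about 15% in these data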;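 note: 0% = median of all compound wells on the plate and 100% = blocking peptide control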
Target sequence (P02675 whole entry, looked up): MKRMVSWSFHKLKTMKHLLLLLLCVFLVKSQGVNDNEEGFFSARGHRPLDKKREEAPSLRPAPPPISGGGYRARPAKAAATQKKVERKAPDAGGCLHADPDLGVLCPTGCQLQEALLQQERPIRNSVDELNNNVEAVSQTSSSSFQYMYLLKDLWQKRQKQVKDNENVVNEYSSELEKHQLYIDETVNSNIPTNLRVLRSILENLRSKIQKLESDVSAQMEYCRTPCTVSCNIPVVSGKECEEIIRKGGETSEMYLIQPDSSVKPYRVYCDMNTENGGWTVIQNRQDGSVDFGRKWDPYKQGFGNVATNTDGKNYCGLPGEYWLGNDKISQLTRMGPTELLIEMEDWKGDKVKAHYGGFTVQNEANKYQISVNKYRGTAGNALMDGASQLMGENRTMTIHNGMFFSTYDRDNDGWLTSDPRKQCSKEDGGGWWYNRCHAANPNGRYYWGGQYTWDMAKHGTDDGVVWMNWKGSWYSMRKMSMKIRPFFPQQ
DDE Tn7 FP inh = disrupts Tn7 cyclic peptide binding to fibrin D-Dimer-E complex; AID 720508; inhibition, % at 8.3 µM; P02675; 370,000 tested, 0.13% active; FP displacement of FITC-Tn7 peptide from fibrin DD(E); 0% = median of compound wells per plate;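 active = inhibition above the mean of compounds falling within the control limits plus 3 SD of them, cut at about 14% in these data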;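 note: 0% = plate median of compound wells and 100% = 10 µM Aha-Tn7 peptide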
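Assay system: Fibrin-DD(E) protein isolated from polymerized human fibrin clots; read-out basis: percent inhibition; medium: Tris/NaCl/CaCl2 buffer, pH 7.8; signal: FP measurement; incubation: 10 min plus 3 h, room temperature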
* = called active by the depositor; x = no result shown; + = active, no number.

SMILES	Arr AP2 block	CAL PDZ FP-1	CAL PDZ FP-2	DDE Tn6 FP inh	DDE Tn7 FP inh
CCCCNC(=S)N1CCN(C(c2ccccc2)c2ccccc2)CC1	-16	0	45*	-4	-6
Cn1c(=O)c(NCCc2ccccc2)c2c3c(cccc31)C(=O)c1ccccc1-2	42	14	20	+	-1
CCOC(=O)Nc1ccc(NCc2ccc(F)cc2)nc1N	5	1	-1	13	23*
COc1ccc(C(=O)NCC(=O)NCc2ccncc2)cc1	-12	-3	124*	-1	-6
CCOC(=O)[C@@]12CCCC3=C1N(CCC3)C(=O)[C@H]2CC(=O)NCCCCc1ccccc1	x	x	x	-3	-4
COc1ccc(Cl)cc1NC(=O)COC(=O)C1CC1	-3	-1	-2	-10	13
Cc1ccc(N2CC(C(=O)NC3=NCCS3)CC2=O)cc1C (stereo not given)	3	0	-13	2	4
CCOC(=O)C1CCCN(C(=O)c2ccc3c(=O)n(Cc4ccccc4OC)c(=S)[nH]c3c2)C1 (stereo not given)	-4	-1	32*	2	-3
CCOc1cccc(CNc2ccc(O)cc2)c1OCc1ccc(Cl)cc1	39	-2	0	15*	-7
C/C(Cl)=C\Cn1c(O)c(N=NC(N)=S)c2ccccc21	9	1	76*	7	6
Fc1cccc(Cc2noc(CN3CCSCC3)n2)c1	-6	-1	57*	6	2
Cc1cccc(C(=O)Nc2sc(-c3ccccc3)cc2C(=O)O)c1	-16	1	43*	-3	-2
CCCCNC(=O)C1(C(=O)c2ccc(OC)cc2)CC(C(=O)OCC)=NO1 (stereo not given)	x	x	x	3	-13
O=C1CC(c2ccc3c(c2)OCO3)c2cc3c(cc2N1)OCO3 (stereo not given)	6	-2	-1	-4	-5
CC1(C)CC(=O)C=C(C2CC2)C1=O	x	x	x	-3	-7
O=C(O)Cc1sc(-c2ccc(Cl)cc2)nc1-c1ccccc1	2	-1	54*	-6	-1
O=C(NC(C(=O)c1ccccc1)c1ccccc1)c1ccccc1 (stereo not given)	7	0	38*	5	-4
COc1ccccc1OCCSc1nc2ccccc2n1CC(N)=O	-8	x	59*	-1	1
COC(=O)C1=C(C)N(Cc2cccc(C(F)(F)F)c2)C(=NCc2ccc(OC)cc2)NC1c1ccccc1C(F)(F)F (stereo not given)	x	x	x	-1	2
CCOC(=O)c1ccc(N=c2sc(C(=O)OC)cc(=O)n2Cc2ccc3c(c2)OCO3)cc1	-3	1	x	2	2
Cc1ccc(NC(=O)c2cc3cccc([N+](=O)[O-])c3[nH]2)cc1	12	-1	67*	-4	5
O=C(NCc1cccnc1)c1ccc(NC(=O)c2ccco2)cc1	-4	-1	135*	2	-3
O=C(NCc1ccccc1Cl)O[C@H]1CC[C@@]23CCCN2C(=O)CCC[C@H]3C1	x	x	x	-2	-1
COc1ccc2c(c1)CN1C(=O)N(Cc3ccccc3)S(=O)(=O)CC21 (stereo not given)	x	x	x	-1	-5
COc1ccc(NC(=O)c2cccc(S(=O)(=O)N3CCCC3)c2)cc1OC	-10	0	77*	5	2
SMILES	Arr AP2 block	CAL PDZ FP-1	CAL PDZ FP-2	DDE Tn6 FP inh	DDE Tn7 FP inh
CCCCNC(=O)CN1C(=O)c2cccc(N)c2C1=O	10	-1	66*	-8	-1
CN1CCN(CCCNC(=O)CN2C(=O)COc3ccccc32)CC1	-10	0	x	6	1
COc1ccc(CNCC#Cc2ccc(C(F)(F)F)cc2)c(OC)c1	x	x	x	-2	2
COC(=O)[C@]12C[C@H](CC(=O)N3CCCCC3)C(=O)N(Cc3ccco3)C1=C[C@H](C(C)(C)C)O[C@@H]2C	x	x	x	9	-6
CCN(CC)C(=O)CC[C@@H]1CC[C@]2(CCCN(S(C)(=O)=O)C2)O1	x	x	x	-2	-7
COc1ccc(C(=O)O/N=C(\N)c2ccccc2)cc1OC	31	x	43*	1	2
COc1cc(C(=O)Nc2ccccc2N2CCOCC2)ccc1OCC(=O)N1CCOCC1	31	-2	-4	2	-2
COc1cccc([C@@H]2NC(=O)C/C=C/[C@H](C)[C@H](c3cccc(OC)c3)NC(=O)C/C=C/[C@@H]2C)c1	x	x	x	8	8
Cc1ccccc1NCC(=O)N/N=C/c1ccc[nH]1	x	x	x	0	0
CC1c2cccn2CCN1S(=O)(=O)c1ccc(F)cc1 (stereo not given)	-8	0	74*	-3	4
COc1ccc(OCC(=O)Nc2ccc3c(c2)nc(CN2CCCC2)n3C)cc1	-2	-1	58*	8	-2
CN(C)/C=C/c1[nH]c(=O)[nH]c(=O)c1[N+](=O)[O-]	-11	0	77*	-2	3
Cc1cccc(Nc2nc(N3CCN(C)CC3)nc(N)c2[N+](=O)[O-])c1	-10	-2	36*	-3	-7
CCN(CC)c1cccc(OC2=NS(=O)(=O)c3ccccc32)c1	14	-1	-3	111*	4
COc1ccc(N(CC(=O)N2CCCCCC2)S(=O)(=O)c2ccc(OC)c(OC)c2)cc1	3	-1	51*	1	-8
C=CCN(C)C(C#Cc1ccccc1)Cc1ccccc1 (stereo not given)	x	x	x	4	2
COc1ccc(CC(NC(C)=O)C(=O)NC2CCN(C(=O)c3ccc([N+](=O)[O-])cc3)CC2)cc1OC (stereo not given)	-7	16	77*	-6	-5
O=C(c1ccccc1)c1ccccc1NC(=O)C1CCCN1Cc1ccccc1 (stereo not given)	-15	-1	46*	-18	0
COc1ccccc1Cc1c(C2CCCCC2)nc2c(C)cc(Br)cn12	x	x	x	1	6
COc1ccc(CCn2nc(C)c([N+](=O)[O-])c2C)cc1	-7	1	38*	6	2
CCC[C@H]1[C@@H](NC(=O)c2cccc(Cl)c2)CC[C@@]23CCCN2C(=O)CCC[C@@H]13	x	x	x	0	-7
C=CCN1C[C@@H](COCc2ccccc2)Oc2cccc(F)c2S1(=O)=O	x	x	x	8	7
O=C(Nc1ccc(F)cc1)Nc1ccc(S(=O)(=O)N2CCCC2)cc1	13	-1	-4	-18	1
CC(C)C(C(=O)Nc1ccc2c(c1)OCO2)N1C(=O)c2ccccc2C1=O (stereo not given)	7	-1	-1	6	0
O=C(Nc1ccc2nc(-c3ccccc3)[nH]c2c1)c1ccco1	9	-6	-8	-13	0
CN(C(=O)c1cc2ccccc2oc1=O)C1(C)CCS(=O)(=O)C1 (stereo not given)	-2	-1	47*	-3	4
O=C1c2ccccc2C(=O)N1CCCn1ccnc1	32	0	0	8	4

Screens: PubChem, several laboratories
